# Test results reported in PMC12848671 (Chemical & Biomedical Imaging, 2025).
# Like-named read-outs stand apart in the source and are kept apart here. Ends that are not written are not given here. * marks the point of attachment. 125I = [125I]*
# Key:
# [1] = Chemical stability by analytical HPLC; type: physicochemical; conditions: 1 mg/mL, 37 °C, 24 h
# Summary of the method: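 For acid stability, test peptide at 1 mg/mL in diluted HCl (pH 2), held at 37 °C for up to 24 h. Purity by analytical HPLC on a C18 column: A = acetonitrile/0.1% TFA, B = water/0.1% TFA, 65-40-0% B over 0-20-20.1 min, 1 mL/min, room temperature.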
# [2] = system: HEK293-hACE2 cells; conditions: even at a concentration of 36.27 μM; 36 h
# [3] = system: HEK293-hACE2 cells; conditions: 36 h
# [4] = system: wild-type C57BL/6 mice; assay: 68Ga-DOTA-Omi-X PET/CT, wild-type mice; type: in vivo, mouse; conditions: 3.7 MBq i.v., PET 2 h P.I.
# [5] = Radiochemical stability in 0.01 M PBS; type: physicochemical; conditions: radio-TLC, mean ± SD
# [6] = Radiochemical stability in 10% FBS; type: in vitro ADME; conditions: radio-TLC, mean ± SD
# [7] = system: HEK293-hACE2 cells; type: cell-based, human; conditions: 2 × 10^6 cells/mL, 0.5 mL, γ-counter, mean ± SD, three repetitions
# [8] = system: K18-hACE2 mice; assay: 125I-based SPECT/CT in vivo distribution, K18-hACE2 mice; design: species or system mouse
# Summary of the method: (§1)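 Male mice, 4 months old, n = 5 per strain, anaesthetised with isoflurane (1.5%–2% induction, 1%–1.5% maintenance). Each got 3.28 ± 0.42 MBq of the 125I-labelled test peptide via the lateral tail vein. SPECT (35 keV, MLEM, 28 min) at 1 and 6 h post-injection, followed by CT. Manual 3D ROIs gave uptake (counts/mm3) in heart, lungs, liver and GI tract.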
# [9] = system: C57BL/6 mice; assay: 125I-based SPECT/CT in vivo distribution, wild-type mice; design: species or system mouse; conditions: WT C57BL/6 mice, i.v., by 6 h P.I.
# Summary of the method: as §1
molecule,measurement,setting,value
CC(C)C[C@H](NC(=O)[C@H](CC(C)C)NC(=O)[C@H](CCC(=O)O)NC(=O)[C@H](Cc1ccccc1)NC(=O)[C@H](CO)NC(=O)[C@H](CC(C)C)NC(=O)[C@@H](NC(=O)[C@@H](NC(=O)[C@@H](NC(=O)[C@H](CCCNC(=N)N)NC(=O)[C@H](Cc1ccc(O)cc1)NC(=O)[C@@H]1CCCN1C(=O)[C@H](CCC(N)=O)NC(=O)[C@@H](N)Cc1c[nH]cn1)C(C)C)C(C)C)C(C)C)C(=O)N[C@@H](Cc1c[nH]cn1)C(=O)O [Omi-X],chemical stability of the peptide sequence,"[1]; diluted HCl (pH = 2), analytical HPLC C18",chemically stable
same,chemical stability of the peptide sequence,"[1]; weakly acidic environment: diluted HCl (pH = 2), analytical HPLC",> 95%
same,effect on cell cycle distribution,[2],no significant effect
same,cell-division rate (CFDA SE),[3]; 54.410 μM (100 μg/mL),slightly inhibited
same,cell-division rate (CFDA SE),[3]; low-dose 0.544 μM (1 μg/mL),no significant difference
same,cell-division rate (CFDA SE),[3]; medium-dose 5.441 μM (10 μg/mL),no significant difference
"CC(C)C[C@H](NC(=O)[C@H](CC(C)C)NC(=O)[C@H](CCC(=O)O)NC(=O)[C@H](Cc1ccccc1)NC(=O)[C@H](CO)NC(=O)[C@H](CC(C)C)NC(=O)[C@@H](NC(=O)[C@@H](NC(=O)[C@@H](NC(=O)[C@H](CCCNC(=N)N)NC(=O)[C@H](Cc1ccc(O)cc1)NC(=O)[C@@H]1CCCN1C(=O)[C@H](CCC(N)=O)NC(=O)[C@H](Cc1c[nH]cn1)NC(=O)CN1CCN(CC(=O)O)CCN(CC(=O)O)CCN(CC(=O)O)CC1)C(C)C)C(C)C)C(C)C)C(=O)N[C@@H](Cc1c[nH]cn1)C(=O)O [^68Ga-DOTA-Omi-X, metal not drawn]",ACE2-specific targeting,[4],did not appear to show significant ACE2-specific targeting
same,radiochemical stability (4 h) in 0.01 M PBS,[5],96.10 ± 0.75%
same,radiochemical stability (4 h) in 10% FBS,[6],94.10 ± 1.55%
TVCGPKKSTNLVKNK [Omi-B],radioactive uptake rate in HEK293-hACE2 cells (ACE2-binding rate),[7],15.04% ± 2.98%
^125I-Omi-X: 125I-labeled Omi-X for SPECT imaging (HQPY(125I)RVVVLSFELLH),clearance from circulation,"[8]; i.v. tail vein, SPECT/CT 1 h P.I.",rapidly cleared from circulation
same,excretion of unbound tracer,"[8]; i.v., SPECT/CT",primarily excreted through the urinary system
same,organ accumulation,"[8]; i.v., SPECT/CT 1 h P.I.","notably accumulated in the organs highly expressing ACE2, including the lung, heart, liver, and spleen"
same,uptake in RAAS-related organs,[9],greatly reduced
